In ChEMBL document CHEMBL1212784, “Structure-microbicidal activity relationship of synthetic fragments derived from the antibacterial alpha-helix of human lactoferrin” (2010) one finds MIC99 and Activity data, which are given here for 11 compounds.

The subject of experiment [1] is Candida albicans. Nature of the experiment: Antimicrobial activity against Candida albicans ATCC […] incubation in bactopeptone. It is filed as functional. The settings on record: ATCC 64549. An outline of the steps: (§1)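 Microplate killing assay in 1% Bactopeptone (pH 7.0). Log-phase organisms (BHI overnight, 2 h subculture, 37°C, washed), final ~2 × 10^5 cells/ml, with twofold peptide dilutions, 37°C humid chamber 2 h (or 20 h where stated). 5 μl drops plated on blood agar overnight; MMC99 = lowest concentration giving ≥99% inoculum reduction; duplicates.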

Experiment [2] has as its system Staphylococcus aureus. Nature of the experiment: Antimicrobial activity against Staphylococcus aureus 1800 (CCUG 1800) at 62.7 uM within 30 mins. The class given is functional. The following applies: in the assay text read “65.4 uM” for “62.7 uM”. An outline of the steps:
(§2)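 Killing kinetics in Bactopeptone with 62.7 μM or 65.4 μM peptide against ~2 × 10^5 cells/ml; samples taken immediately after mixing and at 5, 10, 30, 60 and 120 min, serially diluted and plated for viable counts; percent of inoculum killed; duplicates.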

Experiment [3] in a line: Antimicrobial activity against Escherichia coli O6 K5 incubation in bactopeptone. It is filed as functional. In outline:
as §1

Experiment [4] relates to Staphylococcus aureus. The experiment is described as follows: Antimicrobial activity against Staphylococcus aureus 1800 (CCUG 1800) incubation in bactopeptone. It is filed as functional. An outline of the steps:
as §1

Experiment [5] has as its system Candida albicans. The experiment is described as follows: Antimicrobial activity against Candida albicans ATCC […] at 65.4 uM within 5 mins. The class given is functional, ATCC 64549. An outline of the steps:
as §2

Experiment [6] concerns Escherichia coli. The experiment is described as follows: Antimicrobial activity against Escherichia coli O14 using in brain heart infusion medium(dil) after 2 hrs at 25 ug/ml. It is filed as functional. In outline: (§3)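 Single-concentration screen: log-phase organisms (~2 × 10^5 cells/ml) incubated 2 h at 37°C in diluted BHI (1/100 of 3.4%, pH 6.7 to 6.9) with 25 μg/ml peptide (10 μg/ml for E. coli O6 and C. albicans); viable counts on blood agar; scored as ≥99% killed or not; duplicates.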

Experiment [7] deals with Candida albicans. The experiment is described as follows: Antimicrobial activity against Candida albicans ATCC […] using in brain heart infusion medium(dil) after 2 hrs at 10 ug/ml. The class given is functional, ATCC 64549. In outline:
as §3

The next experiment concerns Enterococcus faecalis. Nature of the experiment: Antimicrobial activity against Enterococcus faecalis ATCC 19433 using in brain heart infusion medium(dil) after 2 hrs at 25 ug/ml. The class given is functional. An outline of the steps:
as §3

The subject of the next experiment is Pseudomonas aeruginosa. The experiment is described as follows: Antimicrobial activity against Pseudomonas aeruginosa CCUG 551 using in brain heart infusion medium(dil) after 2 hrs at 25 ug/ml. The class given is functional. An outline of the steps: as §3
For experiment [8], the system named is Staphylococcus epidermidis. Nature of the experiment: Antimicrobial activity against Staphylococcus epidermidis CCUG 18000A using in brain heart infusion medium(dil) after 2 hrs at 25 ug/ml. The class given is functional. An outline of the steps:
as §3

Experiment [9] deals with Staphylococcus aureus. Nature of the experiment: Antimicrobial activity against Staphylococcus aureus 1800 (CCUG 1800) using in brain heart infusion medium(dil) after 2 hrs at 25 ug/ml. The class given is functional. An outline of the steps: as §3
A further experiment deals with Klebsiella pneumoniae. The experiment is described as follows: Antimicrobial activity against Klebsiella pneumoniae CCUG 9997 using in brain heart infusion medium(dil) after 2 hrs at 25 ug/ml. The class given is functional. An outline of the steps: as §3
In experiment [10] the test system is Escherichia coli. Nature of the experiment: Antimicrobial activity against Escherichia coli O6 using in brain heart infusion medium(dil) after 2 hrs at 10 ug/ml. The class given is functional. An outline of the steps: as §3
Experiment [11] has as its system Staphylococcus aureus. Nature of the experiment: Antimicrobial activity against Staphylococcus aureus 1800 (CCUG 1800) at 65.4 uM within 10 mins. The class given is functional. The following applies: in the assay text read “62.7 uM” for “65.4 uM”. In outline: as §2
Experiment [12] concerns Candida albicans. The experiment is described as follows: Antimicrobial activity against Candida albicans ATCC […] at 62.7 uM within 5 mins. It is filed as functional, ATCC 64549. An outline of the steps:
as §2

Experiment [13] is described as follows: Antimicrobial activity against Escherichia coli O6 K5 after 2 hrs incubation in bactopeptone. The class given is functional. The following applies: K5, 2 h. In outline:
as §1

In experiment [14] the test system is Candida albicans. The experiment is described as follows: Antimicrobial activity against Candida albicans ATCC […] after 20 hrs incubation in bactopeptone. It is filed as functional. The settings on record: ATCC 64549, 20 h. An outline of the steps:
as §1

For experiment [15], the system named is Staphylococcus aureus. Nature of the experiment: Antimicrobial activity against Staphylococcus aureus 1800 (CCUG 1800) after 20 hrs incubation in bactopeptone. The class given is functional. An outline of the steps:
as §1

Experiment [16] in a line: Antimicrobial activity against Escherichia coli O6 K5 after 20 hrs incubation in bactopeptone. It is filed as functional. The settings on record: K5, 20 h. An outline of the steps:
as §1

The test system of experiment [17] is Candida albicans. The experiment is described as follows: Antimicrobial activity against Candida albicans ATCC […] after 2 hrs incubation in bactopeptone. It is filed as functional. The settings on record: ATCC 64549, 2 h. An outline of the steps:
as §1

Experiment [18] has as its system Staphylococcus aureus. Nature of the experiment: Antimicrobial activity against Staphylococcus aureus 1800 (CCUG 1800) after 2 hrs incubation in bactopeptone. The class given is functional. An outline of the steps: as §1

Values after ≈ are worked out from the molar mass of the structure shown. Positions of bridges follow the written chain, without caps; N, C: chain ends. Residues, ends and D or L forms follow the SMILES beside them. Some results are limits rather than exact numbers.

For the compound `CC[C@H](C)[C@H](NC(=O)[C@@H]1CSSC[C@H](NC(=O)[C@H](CCCCN)NC(=O)[C@@H](NC(=O)[C@H](C)NC(=O)[C@H](CCC(=O)O)NC(C)=O)[C@@H](C)O)C(=O)N[C@@H](Cc2ccccc2)C(=O)N[C@@H](CCC(N)=O)C(=O)N[C@@H](Cc2c[nH]c3ccccc23)C(=O)N[C@@H](CCC(N)=O)C(=O)N[C@@H](CCCNC(=N)N)C(=O)N[C@@H](CC(N)=O)C(=O)N[C@@H](CCSC)C(=O)N[C@@H](CCCNC(=N)N)C(=O)N[C@@H](CCCCN)C(=O)N[C@@H](C(C)C)C(=O)N[C@@H](CCCNC(=N)N)C(=O)NCC(=O)N2CCC[C@H]2C(=O)N2CCC[C@H]2C(=O)N[C@@H](C(C)C)C(=O)N[C@@H](CO)C(=O)N1)C(=O)N[C@@H](CCCCN)C(=O)N[C@@H](CCCNC(=N)N)C(N)=O` (Ac-EATKCFQWQRNMRKVRGPPVSCIKR-NH2; disulfide 5-22), the MIC99 in the experiment on Candida albicans [1] was determined as 200 µg/mL (≈ 65.4 µM); in experiment [3] it was 50 µg/mL (≈ 16.3 µM); with Staphylococcus aureus [4] it was 50 µg/mL (≈ 16.3 µM). The Activity with Staphylococcus aureus [2] is 80%; in the experiment on Candida albicans [5] it was over 90%.
As to H-ATKCFQWQRNMRKVR-OH, the Activity entry (in the experiment on Escherichia coli [6]; with Candida albicans [7]; in the experiment with Enterococcus faecalis; in the experiment on Pseudomonas aeruginosa; in experiment [8]; in the experiment with Staphylococcus aureus [9]) was “>=99%” in each case. Besides, the Activity entry with Klebsiella pneumoniae and in the experiment on Escherichia coli [10] was “>=99%” in each case.
Regarding H-CFAWQRAMRKVR-OH, the Activity is 90% in the experiment on Staphylococcus aureus [11] and 99% in the experiment on Candida albicans [12]. Also, the values for the MIC99 (in the experiment with Candida albicans [1]; in [3]; against Staphylococcus aureus [4]) were 25 µg/mL, 25 µg/mL and 50 µg/mL, respectively.
With H-CFQWQRNMRKVR-OH, the Activity entry (in the experiment on Escherichia coli [6]; with Candida albicans [7]; with Enterococcus faecalis; with Pseudomonas aeruginosa; in [8]; in the experiment on Staphylococcus aureus [9]) was “>=99%” in each case. Also, the Activity is on record as under 99% in the experiment on Klebsiella pneumoniae and “>=99%” with Escherichia coli [10]. The MIC99 was 50 µg/mL in the experiment with Candida albicans [1]; 100 µg/mL in experiment [13]; 100 µg/mL in experiment [3]; 100 µg/mL in the experiment on Candida albicans [14]; over 100 µg/mL against Staphylococcus aureus [4]; over 100 µg/mL in the experiment on Staphylococcus aureus [15]. Besides, the MIC99 in [16] was 50 µg/mL; with Candida albicans [17], over 200 µg/mL; in the experiment with Staphylococcus aureus [18], over 100 µg/mL.
Take H-EATKCFQWQRNMRKVR-OH: the Activity in the experiment with Escherichia coli [6] is on record as under 99%; in the experiment with Candida albicans [7], under 99%; in the experiment on Enterococcus faecalis, “>=99%”; in the experiment with Pseudomonas aeruginosa it was under 99%; in experiment [8], “>=99%”; with Staphylococcus aureus [9], “>=99%”. Besides, the results for the Activity in the experiment on Klebsiella pneumoniae and with Escherichia coli [10] were under 99% and “>=99%”, respectively.
In the case of H-FQWQRNMRKVR-OH, the Activity was under 99% with Escherichia coli [6]; under 99% with Candida albicans [7]; under 99% with Enterococcus faecalis; under 99% in the experiment on Pseudomonas aeruginosa; under 99% in experiment [8]; “>=99%” in the experiment with Staphylococcus aureus [9]. In addition, the Activity result in the experiment on Klebsiella pneumoniae is given as “>=99%”; in the experiment on Escherichia coli [10] it was under 99%.
For the compound H-KCFQWQRNMRKVR-OH, the Activity result (with Escherichia coli [6]; in the experiment on Candida albicans [7]; in the experiment on Enterococcus faecalis; in the experiment with Pseudomonas aeruginosa; in experiment [8]; in the experiment with Staphylococcus aureus [9]) was “>=99%” throughout. In addition, the Activity entry with Klebsiella pneumoniae and in the experiment on Escherichia coli [10] was “>=99%” each time. Further, the MIC99 in experiment [13] came to 25 µg/mL; with Candida albicans [14], 50 µg/mL; with Staphylococcus aureus [15], 50 µg/mL; in experiment [16] it was 12 µg/mL; with Candida albicans [17] it was 200 µg/mL; against Staphylococcus aureus [18], 25 µg/mL.
Take H-PEATKCFQWQRNMRKVR-OH: the Activity in the experiment with Escherichia coli [6] is listed as under 99%; in the experiment with Candida albicans [7], under 99%; in the experiment on Enterococcus faecalis, “>=99%”; in the experiment with Pseudomonas aeruginosa it was under 99%; in experiment [8] it was “>=99%”; in the experiment on Staphylococcus aureus [9] it was “>=99%”. The Activity in the experiment with Klebsiella pneumoniae and with Escherichia coli [10] was under 99% in each case.
For the compound H-QPEATKCFQWQRNMRKVR-OH, the Activity in the experiment on Escherichia coli [6] was under 99%; in the experiment on Candida albicans [7] it was under 99%; with Enterococcus faecalis it was “>=99%”; with Pseudomonas aeruginosa it was under 99%; in [8] it was under 99%; in the experiment with Staphylococcus aureus [9], “>=99%”. For the same compound, the Activity with Klebsiella pneumoniae and in the experiment with Escherichia coli [10] was under 99% in each case.
With H-QWQRNMRKVR-OH, the Activity (in the experiment on Escherichia coli [6]; in the experiment with Candida albicans [7]; in the experiment on Enterococcus faecalis; in the experiment with Pseudomonas aeruginosa; in experiment [8]; with Staphylococcus aureus [9]) was under 99% throughout. The Activity in the experiment with Klebsiella pneumoniae and in the experiment on Escherichia coli [10] was under 99% throughout.
Regarding H-TKCFQWQRNMRKVR-OH, the Activity entry (in the experiment on Escherichia coli [6]; in the experiment with Candida albicans [7]; in the experiment with Enterococcus faecalis; in the experiment with Pseudomonas aeruginosa; in experiment [8]; with Staphylococcus aureus [9]) was “>=99%” throughout. Also, the Activity entry in the experiment with Klebsiella pneumoniae and in the experiment with Escherichia coli [10] was “>=99%” in each case. Besides, the MIC99 is 50 µg/mL in experiment [13]; 50 µg/mL against Candida albicans [14]; 100 µg/mL in the experiment on Staphylococcus aureus [15]; 25 µg/mL in experiment [16]; over 200 µg/mL against Candida albicans [17]; 50 µg/mL in the experiment with Staphylococcus aureus [18].
